Experimental data reported in ChEMBL document CHEMBL3627680, “An unprecedented dual antagonist and agonist of human Transglutaminase 2” (Bioorg Med Chem Lett, 2015).
Positions count from the first letter of the chain named. Calls of active or inactive are those of the source. No cut-off for these calls is given here.

Legend:
[1] = tested on: Protein-glutamine gamma-glutamyltransferase (Homo sapiens), P21980 [UNDEFINED MUTATION]; assay: Activation of recombinant human TG2 V224 mutant deamidation activity using Cbz-Gln-Gly as substrate at 15 uM preincubated for 30 mins followed by substrate addition by GDH-coupled assay in presence of 0.6 mM Ca2+
Protein-glutamine gamma-glutamyltransferase (Homo sapiens), P21980 [UNDEFINED MUTATION], sequence (P21980 whole entry, looked up, stated change not applied): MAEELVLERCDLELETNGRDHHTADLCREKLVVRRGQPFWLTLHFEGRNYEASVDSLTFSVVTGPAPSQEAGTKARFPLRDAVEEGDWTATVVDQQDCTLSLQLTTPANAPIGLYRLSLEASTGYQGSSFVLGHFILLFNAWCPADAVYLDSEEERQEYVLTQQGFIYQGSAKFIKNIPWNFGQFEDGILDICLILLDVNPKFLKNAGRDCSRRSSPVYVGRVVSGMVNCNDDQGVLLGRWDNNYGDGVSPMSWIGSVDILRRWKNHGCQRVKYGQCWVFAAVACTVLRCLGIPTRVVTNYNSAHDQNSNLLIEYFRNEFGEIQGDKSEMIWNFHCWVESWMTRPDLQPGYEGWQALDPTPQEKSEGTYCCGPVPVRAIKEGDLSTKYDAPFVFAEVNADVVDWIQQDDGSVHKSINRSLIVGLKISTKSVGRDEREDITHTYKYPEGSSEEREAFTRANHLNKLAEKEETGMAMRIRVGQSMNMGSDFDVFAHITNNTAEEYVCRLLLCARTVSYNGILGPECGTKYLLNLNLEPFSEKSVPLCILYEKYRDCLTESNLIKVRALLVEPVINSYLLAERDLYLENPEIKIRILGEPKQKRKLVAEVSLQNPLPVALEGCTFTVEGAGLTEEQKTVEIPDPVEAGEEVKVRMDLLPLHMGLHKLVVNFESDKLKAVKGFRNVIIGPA

[2] = tested on: Protein-glutamine gamma-glutamyltransferase (Homo sapiens), P21980 [UNDEFINED MUTATION]; assay: Effect on closed state of recombinant human TG2 V224 mutant at 100 uM after 1 hr by native PAGE analysis
[3] = tested on: Protein-glutamine gamma-glutamyltransferase (Homo sapiens), P21980 [UNDEFINED MUTATION]; assay: Activation of recombinant human TG2 V224 mutant transamidating activity assessed as 5-BP incorporation into immobilized N-N-dimethylcasein at 15 uM preincubated for 30 mins followed by 5-BP addition measured after 1 hr by streptavidin-based microtiter plate assay in presence of 0.6 mM Ca2+/100 uM GMP-PNP
How it was run: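 Transamidation microtiter assay: 5-BP incorporated into immobilized N,N-dimethylcasein by V224 TG2 at 0.6 mM Ca2+ plus 100 μM GMP-PNP, with incorporated biotin quantified with streptavidin.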

[4] = tested on: Protein-glutamine gamma-glutamyltransferase (Homo sapiens), P21980 [UNDEFINED MUTATION]; assay: Inhibition of human TG2 E447Q/E451Q/E452Q/E454Q mutant deamidation activity using Cbz-Gln-Gly as substrate preincubated for 30 mins followed by substrate addition by GDH-coupled assay in presence of 5 mM Ca2+
[5] = tested on: Protein-glutamine gamma-glutamyltransferase (Homo sapiens), P21980 [UNDEFINED MUTATION]; assay: Activation of recombinant human TG2 V224 mutant deamidation activity using Cbz-Gln-Gly as substrate preincubated for 30 mins followed by substrate addition by GDH-coupled assay in presence of 0.5 to 0.7 mM Ca2+
[6] = tested on: T1, Protein-glutamine gamma-glutamyltransferase (Homo sapiens), P21980 [R580A]; assay: Inhibition of recombinant human TG2 R580A mutant deamidation activity using Cbz-Gln-Gly as substrate at 10 uM preincubated for 30 mins followed by substrate addition by GDH-coupled assay in presence of 3 mM Ca2+
T1 sequence (whole entry): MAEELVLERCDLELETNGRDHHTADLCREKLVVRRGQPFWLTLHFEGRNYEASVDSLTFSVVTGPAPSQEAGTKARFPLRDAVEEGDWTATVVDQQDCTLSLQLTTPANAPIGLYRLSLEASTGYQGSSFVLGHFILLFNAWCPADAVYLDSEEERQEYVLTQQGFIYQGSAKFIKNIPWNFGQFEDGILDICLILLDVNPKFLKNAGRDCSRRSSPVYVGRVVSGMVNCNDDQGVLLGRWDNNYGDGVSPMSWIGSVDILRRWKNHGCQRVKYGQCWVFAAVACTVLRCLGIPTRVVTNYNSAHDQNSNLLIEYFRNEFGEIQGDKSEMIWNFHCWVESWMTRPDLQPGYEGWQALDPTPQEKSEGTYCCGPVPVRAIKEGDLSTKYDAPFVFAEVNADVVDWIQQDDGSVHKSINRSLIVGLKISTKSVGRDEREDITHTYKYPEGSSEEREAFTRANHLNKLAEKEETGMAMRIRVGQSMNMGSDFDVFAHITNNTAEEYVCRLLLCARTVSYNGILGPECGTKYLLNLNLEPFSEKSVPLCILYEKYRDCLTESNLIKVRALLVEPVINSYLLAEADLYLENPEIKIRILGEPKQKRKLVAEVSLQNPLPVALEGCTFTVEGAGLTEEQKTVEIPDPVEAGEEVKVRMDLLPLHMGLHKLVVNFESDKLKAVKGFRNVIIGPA
How it was run: (§1)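 GDH-coupled deamidation assay comparing wild-type and R580A TG2 at 0.5 μM enzyme and 3 mM Ca2+, with and without GMP-PNP.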

[7] = biological target: T2, Protein-glutamine gamma-glutamyltransferase (Homo sapiens) (UniProt P21980); assay: Activation of extracellular TG2 transamidating activity in human WI38 cells assessed as incorporation of 5-BP into fibronectin at 1 uM preincubated for 30 mins followed by 5-BP addition measured after 3 hrs by DAPI staining-based confocal fluorescence microscopic analysis; format: cell-based; conditions: WI-38
T2 sequence (whole entry): T1 sequence (whole entry) with A580R
How it was run: (§2)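 WI-38 fibroblasts grown to confluence, pre-incubated 30 min with vehicle (1% DMSO) or compound, then incubated with 200 μM 5-(biotinamido)-pentylamine for 3 h. Cells fixed and stained to image 5-BP incorporation into extracellular matrix proteins as a measure of TG2 transamidation. Five images sampled per well.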

[8] = tested on: T1, Protein-glutamine gamma-glutamyltransferase (Homo sapiens), P21980 [R580A]; assay: Activation of recombinant human TG2 R580A mutant deamidation activity using Cbz-Gln-Gly as substrate at 10 uM preincubated for 30 mins followed by substrate addition by GDH-coupled assay in presence of 3 mM Ca2+/500 uM GMP-PNP; how it was run: as §1
[9] = biological target: T2, Protein-glutamine gamma-glutamyltransferase (Homo sapiens); assay: Inhibition of human TG2 truncated (1 to 466 amino acid residues) mutant at 15 uM in presence of 5 mM Ca2+
How it was run: (§3)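 GDH-coupled deamidation with wild-type or truncated (1-466) TG2 at 0.5 μM enzyme and 5 mM Ca2+. Activity normalized to each protein's own maximum.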

[10] = tested on: Protein-glutamine gamma-glutamyltransferase (Homo sapiens), P21980 [UNDEFINED MUTATION]; assay: Inhibition of human TG2 E396Q/N398S/D400N mutant deamidation activity using Cbz-Gln-Gly as substrate preincubated for 30 mins followed by substrate addition by GDH-coupled assay in presence of 5 mM Ca2+
[11] = biological target: T2, Protein-glutamine gamma-glutamyltransferase (Homo sapiens); assay: Inhibition of wild type human TG2 deamidation activity using Cbz-Gln-Gly as substrate preincubated for 30 mins followed by substrate addition by GDH-coupled assay in presence of 5 mM Ca2+; how it was run: as §3
[12] = tested on: Protein-glutamine gamma-glutamyltransferase (Homo sapiens), P21980 [UNDEFINED MUTATION]; assay: Effect on open state of recombinant human TG2 V224 mutant at 100 uM after 1 hr by native PAGE analysis
[13] = biological target: T2, Protein-glutamine gamma-glutamyltransferase (Homo sapiens); assay: Activation of extracellular TG2 transamidating activity in human WI38 cells assessed as incorporation of 5-BP into fibronectin at 10 uM preincubated for 30 mins followed by 5-BP addition measured after 3 hrs by DAPI staining-based confocal fluorescence microscopic analysis; format: cell-based; conditions: WI-38; how it was run: as §2
[14] = biological target: T3, Protein-glutamine gamma-glutamyltransferase (Homo sapiens, UniProt P21980); assay: Non-competitive inhibition of recombinant human TG2 V224 mutant deamidation activity using Cbz-Gln-Gly as substrate preincubated for 30 mins followed by substrate addition by GDH-coupled assay in presence of 5 mM Ca2+
How it was run: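 V224 TG2 (0.5 μM) deamidation by GDH-coupled assay at 5 mM Ca2+. Rates measured across substrate concentrations at several inhibitor levels. Mode and Ki derived by Michaelis-Menten and Lineweaver-Burk analysis.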
Target sequence in this assay (P21980 2-687 limits assumed): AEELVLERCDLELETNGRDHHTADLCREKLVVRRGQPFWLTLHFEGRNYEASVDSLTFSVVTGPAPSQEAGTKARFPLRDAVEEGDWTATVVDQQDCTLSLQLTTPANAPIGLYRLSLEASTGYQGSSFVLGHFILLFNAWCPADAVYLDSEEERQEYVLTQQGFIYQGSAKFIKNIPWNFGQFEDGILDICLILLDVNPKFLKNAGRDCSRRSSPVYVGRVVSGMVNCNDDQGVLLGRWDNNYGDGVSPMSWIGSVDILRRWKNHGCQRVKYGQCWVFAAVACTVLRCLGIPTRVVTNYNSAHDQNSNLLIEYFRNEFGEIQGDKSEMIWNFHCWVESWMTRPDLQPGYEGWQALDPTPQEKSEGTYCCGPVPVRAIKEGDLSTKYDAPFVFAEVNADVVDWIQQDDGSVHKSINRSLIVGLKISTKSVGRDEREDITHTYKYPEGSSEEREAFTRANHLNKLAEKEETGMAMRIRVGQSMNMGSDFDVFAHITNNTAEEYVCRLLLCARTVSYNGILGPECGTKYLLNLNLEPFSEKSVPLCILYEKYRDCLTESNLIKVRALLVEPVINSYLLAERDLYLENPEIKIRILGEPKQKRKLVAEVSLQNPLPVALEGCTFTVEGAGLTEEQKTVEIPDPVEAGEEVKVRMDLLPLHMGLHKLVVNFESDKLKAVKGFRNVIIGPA

[15] = biological target: T2, Protein-glutamine gamma-glutamyltransferase (Homo sapiens); assay: Inhibition of wild type human TG2 at 15 uM in presence of 5 mM Ca2+; how it was run: as §3
[16] = tested on: Protein-glutamine gamma-glutamyltransferase (Homo sapiens), P21980 [UNDEFINED MUTATION]; assay: Activation of recombinant human TG2 V224 mutant deamidation activity using Cbz-Gln-Gly as substrate at 25 uM preincubated for 30 mins followed by substrate addition by GDH-coupled assay in presence of 0.6 mM Ca2+
[17] = biological target: T3, Protein-glutamine gamma-glutamyltransferase; assay: Competitive inhibition of recombinant human TG2 V224 mutant deamidation activity using Cbz-Gln-Gly as substrate preincubated for 30 mins followed by substrate addition by Lineweaver-Burk plot analysis in presence of 5 mM Ca2+
How it was run: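 Deamidation of Cbz-Gln-Gly by the V224 allele of human TG2 (0.5 μM) was read by a GDH-coupled assay at 5 mM Ca2+. Michaelis-Menten data were collected at several inhibitor levels, and Ki was derived from Lineweaver-Burk analysis.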
Target sequence in this assay (P21980 2-687 limits assumed, stated change not applied): as the sequence (P21980 2-687 limits assumed) above

[18] = tested on: Protein-glutamine gamma-glutamyltransferase (Homo sapiens), P21980 [UNDEFINED MUTATION]; assay: Effect on closed state of recombinant human TG2 V224 mutant at 500 uM after 1 hr by native PAGE analysis in presence of 1 mM MgCl2
[19] = tested on: Protein-glutamine gamma-glutamyltransferase (Homo sapiens), P21980 [UNDEFINED MUTATION]; assay: Effect on open state of recombinant human TG2 V224 mutant at 500 uM after 1 hr by native PAGE analysis in presence of 1 mM MgCl2

## COc1ccccc1C(=O)/C=C1/C(=O)Nc2cccc(Cl)c21
[1]
  Activity: Active
[2]
  Activity: inactive
[3]
  Activity: Active
[4]
  inhibition: inactive
[5]
  Activity: Active
[6]
  inhibition: Active
[7]
  Activity: Active
[8]
  Activity: Active
[9]
  inhibition: Active
[10]
  inhibition: Active
[11]
  inhibition: Active
[12]
  Activity: inactive
[13]
  Activity: inactive
[14]
  Ki: 3.3 µM
[15]
  inhibition: Active

## O=C(/C=C1/C(=O)N(c2ccccc2)c2cccc(Cl)c21)c1cccnc1
[16]
  Activity: Active
[14]
  Ki: 9.1 µM

## O=C1Nc2cccc(Cl)c2/C1=C\C(=O)c1ccc(Cl)cc1
[7]
  Activity: Active
[13]
  Activity: inactive
[14]
  Ki: 47 µM

## O=C1Nc2ccccc2/C1=C\C(=O)c1cccnc1
[14]
  Ki: 86 µM

## Nc1nc2c(ncn2[C@@H]2O[C@H](COP(=O)(O)OP(=O)(O)NP(=O)(O)O)[C@@H](O)[C@H]2O)c(=O)[nH]1 [PHOSPHOAMINOPHOSPHONIC ACID GUANYLATE ESTER]
[17]
  Ki: 27 µM
[18]
  Activity: inactive
[19]
  Activity: inactive
